# Assay results as given in ChEMBL document CHEMBL4610063, “Mangiferin: A promising natural xanthone from Mangifera indica for the control of acyclovir - resistant herpes simplex virus 1 infection” (Bioorg Med Chem, 2020).
# Activity calls are given as the source filed them. The calls are words filed in the database; no cut-off is given here.
# How the values were obtained:
# [1] = test system: Human alphaherpesvirus 1; experiment: Antiviral activity against ACV-resistant Herpes simplex virus 1 AR-29 infected in African green monkey Vero cells assessed as inhibition of viral infection at 6.25 ug/ml measured after 72 hrs by crystal violet staining based plaque reduction assay relative to control; type: functional; conditions: Human alphaherpesvirus 1, AR-29, Vero
# In short: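 Plaque reduction in Vero cells. Mangiferin at 3.12, 6.25, 12.5 or 25 μg/mL is added at infection (0 h) with HSV-1 (10^5 PFU/mL). Agarose overlay with 25 mM MgCl2, 72 h at 37 °C/5% CO2, 20% formaldehyde fix, 0.5% crystal violet stain. %VI is taken against virus control. IC50 comes from linear regression of inhibition curves. Triplicate independent experiments.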
# [2] = test system: Human alphaherpesvirus 1; experiment: Antiviral activity against ACV-resistant Herpes simplex virus 1 AR-29 infected in African green monkey Vero cells assessed as suppression of viral replication by measuring reduction in ICP4 production at 12.5 ug/ml measured after 24 hrs by immunofluorescence assay relative to control; type: functional; design: scale not given: the % may be the effect or the level left
# In short: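 Vero cells on coverslips, infected with HSV-1 AR-29 and given mangiferin (1.56–12.5 μg/mL) at 0 h. At 24 h they are acetone-fixed (−20 °C, 20 min) and blocked with 2% skim milk. Stained with mouse anti-ICP4 and FITC anti-mouse IgG. 100 cells per coverslip are scored by fluorescence microscopy, inhibition relative to infected untreated cells. Duplicate experiments.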
# [3] = test system: Human alphaherpesvirus 1; experiment: Antiviral activity against ACV-resistant Herpes simplex virus 1 AR-29 infected in African green monkey Vero cells assessed as inhibition of viral adsorption at 12.5 ug/mL preincubated for 30 mins and measured after 1 hr by plaque reduction assay relative to control; type: functional; conditions: Human alphaherpesvirus 1, AR-29, Vero
# In short: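 Vero cells pre-chilled 30 min at 4 °C, then given mangiferin (3.12–25 μg/mL) together with HSV-1 AR-29 (10^5 PFU/mL) for 1 h adsorption at 4 °C. Plaque reduction assay follows: nutrient agarose overlay with 25 mM MgCl2, 72 h at 37 °C/5% CO2, formaldehyde fixation, crystal violet stain. %VI = [1 − PFU treated/PFU virus control] × 100.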
# [4] = test system: Human alphaherpesvirus 1; experiment: Antiviral activity against ACV-resistant Herpes simplex virus 1 AR-29 infected in male Balb/c mouse assessed as reduction in ulcerated lesion at 0.7% w/w applied topically 5 times a day at 3 hrs interval for 10 days measured on day 7 post infection; type: functional, organism-based
# In short: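 Balb/c mice, 5 weeks old, six per group. Right mid-flank depilated under i.p. anaesthesia, needle-scarified 24 h later and inoculated with 70 μL HSV-1 AR-29 (10^5 PFU/mL). Topical 0.7% w/w O/W emulsion or ACV cream (50 mg/g) starts 4 h post-infection, 5 times daily for 10 days. Lesions are scored daily.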
compound,measurement,setting,value
O=c1c2cc(O)c(O)cc2oc2cc(O)c([C@@H]3O[C@H](CO)[C@@H](O)[C@H](O)[C@H]3O)c(O)c12 [MANGIFERIN],inhibition at 6.25 µg/mL,[1],94.4%
same,Activity,[2],54.1%
same,inhibition at 12.5 µg/mL,[3],71.3%
same,Activity,[4],Active
